In the library only some 3.8% were active in any assay of this set; here they are far more common.
KCNK3 block – human KCNK3 channel inhibitors, primary screen, CHO cells, FluxOR thallium flux, B-score. Potassium channel subfamily K member 3 (Homo sapiens), O14649. FluxOR fluorescence; stronger effect = lower value. B-score at 10 µM. 340,000 tested, 0.84% active. AID 602410, 2012;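 active = B-score under library mean minus 4 SD, starting fluorescence ratio at most library mean plus 5 SD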;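 also: more negative B-score means stronger inhibition of thallium flux through KCNK3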
Target sequence (O14649 whole entry, looked up): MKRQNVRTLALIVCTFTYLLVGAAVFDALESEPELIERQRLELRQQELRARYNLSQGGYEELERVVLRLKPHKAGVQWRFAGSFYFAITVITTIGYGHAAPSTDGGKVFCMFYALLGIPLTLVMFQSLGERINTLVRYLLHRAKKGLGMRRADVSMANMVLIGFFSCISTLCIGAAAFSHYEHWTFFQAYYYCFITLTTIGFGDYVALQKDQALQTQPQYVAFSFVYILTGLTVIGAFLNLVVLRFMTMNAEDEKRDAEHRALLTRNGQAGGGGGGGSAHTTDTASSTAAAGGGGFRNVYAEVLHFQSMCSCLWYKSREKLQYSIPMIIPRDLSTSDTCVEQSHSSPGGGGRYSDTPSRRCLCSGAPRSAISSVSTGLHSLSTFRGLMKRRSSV
KCNK9 inh – KCNK9 potassium channel inhibitors, primary screen, HEK293 cells, thallium flux. FluxOR thallium flux fluorescence; stronger effect = lower value. Potassium channel subfamily K member 9 (Homo sapiens), Q9NPC2. B-score at 10 µM. 310,000 tested, 1.2% active. AID 488922, 2010;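 active = ratio B-score over 3 SD below the library mean, with starting fluorescence within 5 SD of its mean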;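 also: negative B-score means less thallium flux so channel inhibition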
hERG protect – hERG rescue from dofetilide block, primary screen, cell-based, CHO-hERG, FluxOR thallium flux, dofetilide IC70. Voltage-gated inwardly rectifying potassium channel KCNH2 (Homo sapiens), Q12809. dofetilide IC70 present. activation (rescue from dofetilide block), less the hit threshold, % at 10 µM. 310,000 tested, 0.51% active. AID 1511, 2009;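 active = activation above the mean of controls blocked by dofetilide plus 5 SD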;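 also: thallium influx through hERG after potassium depolarization seen as dye fluorescence rise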
Kir21 block – inhibitors of mouse Kir2.1 inward-rectifier potassium channel; Inward rectifier potassium channel 2 (Mus musculus), P35561; HEK293-Kir2.1, FluxOR thallium flux fluorescence; stronger effect = lower value; B-score at 10 µM; 310,000 tested, 0.85% active; AID 1672, 2009;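 active = fluorescence ratio B-score at or below minus 3 SD of library scores, with starting-brightness B-score within 2 SD, cut at about -4.2 in these data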;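 also: channel flux triggered by added potassium and thallium sulfate stimulus; B-score of peak minus minimum fluorescence over baseline after thallium stimulus; more negative B-score means stronger Kir2.1 block with less thallium influx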
KCNQ1 act – potentiators or activators of KCNQ1 channel, primary screen, cell-based, thallium flux, high-throughput; Potassium voltage-gated channel subfamily KQT member 1 (Homo sapiens), P51787; CHO-K1 KCNQ1, thallium flux FluxOR fluorescence; stronger effect = higher value; B-score at 10 µM; 310,000 tested, 0.35% active; AID 2648, 2010;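 active = fluorescence ratio B-score, a plate-corrected score, at least three library SD, with initial intensity B-score within 5 SD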
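Schedule – 37 °C overnight plating, 90-min dark dye load, 20-min compound pretreatment · System – stable KCNQ1 CHO-K1 line · Probe or stimulus – thallium- and potassium-containing depolarizing buffer · Measured by – kinetic FluxOR fluorescence, 10 s baseline plus 110 s post-stimulus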
KCNQ1 block – inhibitors of human KCNQ1 channel, primary screen, cell-based, thallium flux, high-throughput | Potassium voltage-gated channel subfamily KQT member 1 (Homo sapiens), P51787 | CHO-K1 KCNQ1, FluxOR thallium flux fluorescence; stronger effect = higher value | B-score at 10 µM | 310,000 tested, 1.3% active | AID 2642, 2010;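 active = compounds whose thallium flux B-score, printed positive for inhibition, exceeds three library SD while starting fluorescence stays within three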;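 also: channel opened by potassium depolarization with thallium stimulus after 20 min compound exposure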
KCNK9 inh conf – KCNK9 potassium channel inhibitors, confirmation, HEK293 cells, thallium flux, duplicate; 4,900 tested, 43% active; FluxOR thallium flux fluorescence; AID 492992, 2010; shares compounds with KCNK9 inh; inhibition, % at 10 µM;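 active = thallium signal inhibited by more than 5 SD of the compound-free buffer control wells, on both duplicate plates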;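 also: 0% = assay buffer control wells without compound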
Kir2-1 spec – mouse Kir2.1 channel inhibition, confirmation, selectivity assay for KCNK9 modulator project, cell-based, HEK293, thallium flux; shares compounds with KCNK9 inh; Kir2.1 cells, FluxOR thallium flux fluorescence; inhibition, % at 10 µM; 4,900 tested, 4% active; AID 492993, 2010;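 active = thallium signal drop more than 5 SD beyond the mean of the no-compound control wells, seen in both duplicate plates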;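 also: signal is fluorescence rise after thallium addition divided by baseline fluorescence; plate controls were assay buffer only for no effect and full block by chlorpromazine control for full effect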
KCNK9 uninduced – thallium flux in non-induced HEK293 cells, confirmation, counter-screen for KCNK9 inhibitor project, cell-based, second counter screen, non-induced KCNK9-HEK293; shares compounds with KCNK9 inh; FluxOR thallium flux; inhibition, % at 10 µM; 4,900 tested, 40% active; AID 492997, 2010;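 active = thallium signal drop beyond 5 SD of the untreated control mean, on both duplicate plates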;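 also: plate controls were buffer only IC0 wells for no effect and SID17386958 at its maximal inhibitory level for full effect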
Active calls of the source: *; i = inactive; . = no result given.

SMILES | KCNK3 block | KCNK9 inh | hERG protect | Kir21 block | KCNQ1 act | KCNQ1 block | KCNK9 inh conf | Kir2-1 spec | KCNK9 uninduced
CSCCC(NC(=O)c1ccccc1Br)C(=O)NNC(=O)c1ccncc1 (stereo not drawn) | i | . | . | . | . | . | . | . | .
COC(=O)/C(=C/c1ccc2c(c1)c1ccccc1n2C)NC(=O)c1ccccc1 | i | -8.6* | -6 | 1.3 | i | i | 54%* | i | 38%*
COc1ccc([N+](=O)[O-])cc1NC(=O)C(C)N(C)Cc1ccc(Br)cc1 (stereo not drawn) | i | -8.6* | -12 | -2.5 | i | i | 31%* | i | 38%*
Cc1cccc(OCCNc2cc(N3CCN(C)CC3)ccc2[N+](=O)[O-])c1 | i | i | -19 | -1.4 | i | i | . | . | .
COc1ccc(C)cc1NC(=O)C1CCCCN1S(=O)(=O)c1ccccc1 (stereo not drawn) | i | . | . | . | . | . | . | . | .
COc1cc2c(c(OC)c1O)C(=O)CO2 | i | i | -4 | 0.37 | i | i | . | . | .
O=C(CN1CCN(c2ccccn2)CC1)Nc1cccc(S(=O)(=O)N2CCCC2)c1 | i | i | -9 | -0.12 | i | i | . | . | .
C=CCN1[C@@H](Cc2ccccc2)COCCS1(=O)=O | i | . | . | . | . | . | . | . | .
CCOc1ccccc1C(=O)Nc1ccccc1-c1ccccc1 | i | -8.8* | -20 | -1.8 | i | i | 72%* | 38%* | 25%*
COc1ccc(C(=O)NCCc2cc3c(OC)ccc(OC)c3[nH]c2=O)cc1OC | i | i | -14 | 0.01 | i | i | . | . | .
COc1ccc(C(=O)N2CCCC(Nc3ccc(C)c(C)c3)C2)cc1F (stereo not drawn) | i | i | -14 | 0 | i | i | . | . | .
Cc1nn(CCC#N)c(N)c1C1(O)C(=O)Nc2c(Cl)cc(Cl)cc21 (stereo not drawn) | i | i | -9 | 1.2 | i | i | . | . | .
O=c1sc(N2CCN(c3ccccc3F)CC2)nc2ccsc12 | i | -13* | -10 | -0.23 | i | i | 36%* | i | 40%*
Cc1ccccc1N1CCN(c2ncnc3scc(-c4cccs4)c23)CC1 | i | -14* | -18 | 0.24 | i | i | 44%* | i | i
Cc1ccc(S(=O)(=O)N2CCN(C(=O)Cn3nc(C)c([N+](=O)[O-])c3C)CC2)cc1 | i | . | . | . | . | . | . | . | .
CC(=O)Nc1ccc(NC(=O)C(C)Oc2ccc(C)nc2[N+](=O)[O-])cc1 (stereo not drawn) | i | . | . | . | . | . | . | . | .
Cc1sc2ncnc(NCC3COc4ccccc4O3)c2c1C (stereo not drawn) | i | i | -21 | -0.79 | i | i | . | . | .
Cc1cccc2nc(-c3ccccc3)nc(N[C@@H](CO)c3ccccc3)c12 | i | -8.3* | -12 | -0.53 | i | i | 50%* | i | 44%*
COc1ccc(OC)c(Nc2nc(C3CC3)nc3c2nnn3Cc2ccccc2)c1 | i | i | -10 | -0.69 | i | i | i | i | i
COCCN(Cc1cccs1)S(=O)(=O)c1ccc(-c2ccc(=O)[nH]n2)s1 | i | i | -5 | -0.44 | i | i | . | . | .
CC(C)(C(=O)O)c1ccc([C@H](O)CCCN2CCC(C(O)(c3ccccc3)c3ccccc3)CC2)cc1 | i | i | . | 0.43 | i | i | . | . | .
O=C(CNC(=O)c1ccc(F)cc1)NCc1ccc(Cl)cc1 | i | i | -3 | -1 | i | i | . | . | .
O=C(CCN1C(=O)C2CCCCC2C1=O)N1CCN(S(=O)(=O)c2c(F)cccc2F)CC1 (stereo not drawn) | i | i | -6 | -0.04 | i | i | . | . | .
COc1ccc(C(=O)C2CCCN(Cc3c(F)ccc(F)c3F)C2)c(OC)c1 (stereo not drawn) | i | i | -4 | -2.1 | i | i | . | . | .
O=C1[C@@H]2Cc3c([nH]c4ccccc34)CN2C(=O)CN1CCCCCO | i | i | -8 | -1.4 | i | i | . | . | .
SMILES | KCNK3 block | KCNK9 inh | hERG protect | Kir21 block | KCNQ1 act | KCNQ1 block | KCNK9 inh conf | Kir2-1 spec | KCNK9 uninduced
COCCn1c(C)cc(C(=O)COC(=O)c2c(C)nn(Cc3ccccc3)c2C)c1C | i | i | -6 | -1.1 | i | i | i | i | i
CCOc1ccccc1OCCCOc1ccc(C)cc1Cl | i | i | -11 | -1.6 | i | i | i | i | 32%*
COc1ccccc1NS(=O)(=O)c1cccc(C(=O)NNC(=O)C(C)NC(=O)c2ccco2)c1 (stereo not drawn) | i | . | . | . | . | . | . | . | .
COc1cccc(CNC(=O)CSCc2cnn(-c3ccccc3)c2-n2cccc2)c1OC | i | i | -18 | -2 | i | i | i | 31%* | i
O=C(CCSCc1ccccc1Cl)NCc1cccs1 | i | i | 5.0* | 1.1 | i | i | i | i | i
Cc1ccc(C)c(OCCC(=O)OCC(=O)NCc2ccccc2)c1 | i | i | -11 | 0.03 | i | i | . | . | .
CN(C)CC/C=C1\c2cc(Cl)ccc2Sc2cc(F)c(F)cc21 | i | i | -19 | -4.2* | i | i | i | 34%* | i
N#Cc1c(Nc2ccccc2)[n+]([O-])c2ccc(Cl)cc2[n+]1[O-] | i | . | . | . | . | . | . | . | .
CCCCCCCCN1[C@@H](CC(=O)OC)c2cc(C(F)(F)F)ccc2S1(=O)=O | i | i | -10 | 2.2 | i | i | i | i | i
Cc1cc(C)n2nc(C(=O)OCC(=O)Nc3cc(S(=O)(=O)N4CCOCC4)ccc3Cl)nc2n1 | i | . | . | . | . | . | . | . | .
O=C(Nc1ccc(Cl)c(NC(=O)c2cccs2)c1)c1ccco1 | i | i | -5 | -1.6 | i | i | . | . | .
c1ccc(C2Nc3ccccc3C3OCCCC23)cc1 (stereo not drawn) | i | i | -5 | -3.7 | i | i | i | i | i

Screens as filed in PubChem.
